Activity calls are given as the source filed them. No cut-off for these calls is given here.
Experiments:
[1] = molecular target: T1, Monoglyceride lipase (Homo sapiens) (UniProt Q99685); test: Inhibition of human recombinant MAGL using 2-arachidonoylglycerol substrate assessed as arachidonic acid at 10 uM by HPLC analysis
T1 sequence (whole entry): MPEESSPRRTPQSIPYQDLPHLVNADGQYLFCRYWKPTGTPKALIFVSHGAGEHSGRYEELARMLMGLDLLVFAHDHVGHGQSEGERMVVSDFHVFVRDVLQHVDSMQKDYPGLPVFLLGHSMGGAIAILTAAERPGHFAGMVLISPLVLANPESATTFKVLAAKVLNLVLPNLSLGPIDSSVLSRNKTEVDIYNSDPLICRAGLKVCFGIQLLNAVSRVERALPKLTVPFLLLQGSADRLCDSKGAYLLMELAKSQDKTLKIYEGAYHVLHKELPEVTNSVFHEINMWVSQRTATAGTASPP
How it was run: (§1)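 Human recombinant enzyme screened at a single test concentration; percent inhibition is the mean of two independent experiments, each run in duplicate.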

[2] = molecular target: T2, Fatty-acid amide hydrolase 1 (Homo sapiens) (UniProt O00519); test: Inhibition of human FAAH using [ethanolamine 1-3H] substrate assessed as radioactivity at 10 uM by liquid scintillation counting analysis; how it was run: as §1
T2 sequence (whole entry): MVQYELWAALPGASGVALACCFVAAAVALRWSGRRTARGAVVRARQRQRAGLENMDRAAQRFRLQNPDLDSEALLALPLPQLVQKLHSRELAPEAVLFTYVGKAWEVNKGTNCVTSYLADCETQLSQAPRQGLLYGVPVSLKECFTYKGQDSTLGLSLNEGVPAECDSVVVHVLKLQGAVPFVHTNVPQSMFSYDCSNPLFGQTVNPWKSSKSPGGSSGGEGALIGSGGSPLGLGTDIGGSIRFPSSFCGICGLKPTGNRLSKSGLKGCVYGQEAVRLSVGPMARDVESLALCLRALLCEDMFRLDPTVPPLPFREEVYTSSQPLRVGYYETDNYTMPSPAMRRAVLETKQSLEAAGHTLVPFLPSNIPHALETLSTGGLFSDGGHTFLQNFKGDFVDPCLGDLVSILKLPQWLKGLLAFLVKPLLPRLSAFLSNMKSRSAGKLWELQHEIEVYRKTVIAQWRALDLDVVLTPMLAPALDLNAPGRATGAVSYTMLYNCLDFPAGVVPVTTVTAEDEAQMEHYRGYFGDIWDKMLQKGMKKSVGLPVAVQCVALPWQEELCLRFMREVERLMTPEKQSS

[3] = molecular target: T3, Monoglyceride lipase (Homo sapiens, UniProt Q99685); test: Inhibition of human recombinant MAGL using 2-arachidonoylglycerol substrate assessed as arachidonic acid by HPLC analysis
T3 sequence (Q99685 whole entry): T1 sequence (whole entry)

[4] = molecular target: Cannabinoid receptor 2 (Homo sapiens) (UniProt P34972); test: Agonist activity at human cannabinoid CB2 receptor introduced into CHO cells assessed as [35S]GTPgammaS binding relative to control; format: functional, cell-based
How it was run: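 [35S]GTPγS binding in membranes from CHO cells expressing hCB2R, test compound alone. Read-out is % of basal binding, mean (range), n = 2.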

[5] = molecular target: T3, Monoglyceride lipase; test: Reversible inhibition of human recombinant MAGL using 2-arachidonoylglycerol substrate assessed as arachidonic acid after 90 mins by HPLC analysis
[6] = molecular target: T4, Monoacylglycerol lipase ABHD6 (Homo sapiens, UniProt Q9BV23); test: Inhibition of human ABHD6 containing pCMV6-AC-hABHD6 transfected into HEK293 cells; format: cell-based
T4 sequence (Q9BV23 whole entry): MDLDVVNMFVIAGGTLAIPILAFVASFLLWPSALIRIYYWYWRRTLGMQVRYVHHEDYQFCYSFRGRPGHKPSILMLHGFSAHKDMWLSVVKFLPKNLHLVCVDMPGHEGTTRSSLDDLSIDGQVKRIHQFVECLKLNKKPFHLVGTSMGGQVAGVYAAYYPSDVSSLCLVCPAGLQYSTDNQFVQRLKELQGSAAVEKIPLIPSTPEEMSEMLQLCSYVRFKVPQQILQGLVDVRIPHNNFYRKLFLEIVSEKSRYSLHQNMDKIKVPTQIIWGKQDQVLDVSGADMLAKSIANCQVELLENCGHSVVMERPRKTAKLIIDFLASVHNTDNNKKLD

[7] = molecular target: T3, Monoglyceride lipase; test: Reversible inhibition of human recombinant MAGL using 2-arachidonoylglycerol substrate assessed as arachidonic acid after 30 mins by HPLC analysis
[8] = molecular target: T3, Monoglyceride lipase; test: Reversible inhibition of human recombinant MAGL using 2-arachidonoylglycerol substrate assessed as arachidonic acid after 60 mins by HPLC analysis
[9] = molecular target: T5, Fatty-acid amide hydrolase 1 (Homo sapiens, UniProt O00519); test: Inhibition of human FAAH using [ethanolamine 1-3H] substrate assessed as radioactivity by liquid scintillation counting analysis
T5 sequence (O00519 whole entry): T2 sequence (whole entry)

[10] = molecular target: T3, Monoglyceride lipase; test: Reversible inhibition of human recombinant MAGL using 2-arachidonoylglycerol substrate assessed as arachidonic acid after 10 mins by HPLC analysis
[11] = molecular target: Cannabinoid receptor 1 (Rattus norvegicus) (UniProt P20272); test: Antagonist activity at rat cerebellar membrane cannabinoid CB1 receptor assessed as HU210-evoked [35S]GTPgammaS binding response relative to control; format: functional; design: scale not given: the % may be the effect or the level left
How it was run: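 [35S]GTPγS binding in rat cerebellar membranes, test compound co-incubated with HU210 agonist. Expressed as % of the HU210-evoked response, mean (range), n = 2.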

[12] = molecular target: Histamine H1 receptor (Cavia porcellus, UniProt P31389); test: Antagonist activity at histamine H1 receptor in guinea pig jejunum assessed as reduction in histamine-induced contractions; settings: read-out: pA2 (converted)
[13] = molecular target: T6, Lysophosphatidylserine lipase ABHD12 (Homo sapiens) (UniProt Q8N2K0); test: Inhibition of human ABHD12 containing pCMV6-XL4-hABHD12 transfected into HEK293 cells at 10 uM; format: cell-based
T6 sequence (whole entry): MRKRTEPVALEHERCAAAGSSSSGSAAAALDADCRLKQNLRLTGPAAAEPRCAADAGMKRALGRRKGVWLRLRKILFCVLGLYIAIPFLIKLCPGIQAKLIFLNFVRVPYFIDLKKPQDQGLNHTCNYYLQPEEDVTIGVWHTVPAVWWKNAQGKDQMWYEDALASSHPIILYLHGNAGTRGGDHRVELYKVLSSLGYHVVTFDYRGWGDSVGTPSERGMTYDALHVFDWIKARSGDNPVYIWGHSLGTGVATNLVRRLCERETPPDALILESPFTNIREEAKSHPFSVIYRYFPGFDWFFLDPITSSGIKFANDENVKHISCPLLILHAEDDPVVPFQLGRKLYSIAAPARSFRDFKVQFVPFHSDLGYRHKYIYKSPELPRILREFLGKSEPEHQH

[14] = molecular target: Cannabinoid receptor 1 (Rattus norvegicus) (UniProt P20272); test: Agonist activity at rat cerebellar membrane cannabinoid CB1 receptor assessed as [35S]GTPgammaS binding relative to control; format: functional
How it was run: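 [35S]GTPγS binding in rat cerebellar membranes, test compound alone at a single concentration. Read-out is % of basal binding, mean (range), n = 2.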

Chain of Cannabinoid receptor 1 (Rattus norvegicus) (P20272 whole entry): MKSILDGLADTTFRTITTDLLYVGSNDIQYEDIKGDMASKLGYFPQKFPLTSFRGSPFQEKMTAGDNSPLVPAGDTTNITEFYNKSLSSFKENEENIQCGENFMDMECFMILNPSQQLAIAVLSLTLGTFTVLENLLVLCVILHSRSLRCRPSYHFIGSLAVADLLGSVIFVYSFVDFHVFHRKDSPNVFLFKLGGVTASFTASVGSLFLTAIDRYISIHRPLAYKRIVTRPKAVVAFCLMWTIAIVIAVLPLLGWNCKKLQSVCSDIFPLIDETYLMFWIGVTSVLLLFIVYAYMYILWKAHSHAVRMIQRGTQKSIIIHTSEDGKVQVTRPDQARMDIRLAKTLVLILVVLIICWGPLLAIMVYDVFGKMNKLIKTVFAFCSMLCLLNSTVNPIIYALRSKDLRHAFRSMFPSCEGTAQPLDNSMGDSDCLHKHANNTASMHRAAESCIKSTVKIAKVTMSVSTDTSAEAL
Chain of Histamine H1 receptor (P31389 whole entry): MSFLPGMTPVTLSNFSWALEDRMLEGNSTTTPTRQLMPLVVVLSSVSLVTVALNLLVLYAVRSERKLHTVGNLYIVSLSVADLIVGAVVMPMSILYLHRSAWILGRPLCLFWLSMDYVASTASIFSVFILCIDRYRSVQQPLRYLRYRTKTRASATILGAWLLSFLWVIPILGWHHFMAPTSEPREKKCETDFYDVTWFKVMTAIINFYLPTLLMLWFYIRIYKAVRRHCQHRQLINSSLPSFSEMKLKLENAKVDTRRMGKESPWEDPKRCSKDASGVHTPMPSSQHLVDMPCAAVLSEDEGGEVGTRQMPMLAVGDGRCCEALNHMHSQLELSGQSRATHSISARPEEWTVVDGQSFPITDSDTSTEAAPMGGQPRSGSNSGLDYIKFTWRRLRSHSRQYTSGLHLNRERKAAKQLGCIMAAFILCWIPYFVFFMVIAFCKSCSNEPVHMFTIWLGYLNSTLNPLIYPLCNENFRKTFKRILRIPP
Chain of Cannabinoid receptor 2 (Homo sapiens) (P34972 whole entry): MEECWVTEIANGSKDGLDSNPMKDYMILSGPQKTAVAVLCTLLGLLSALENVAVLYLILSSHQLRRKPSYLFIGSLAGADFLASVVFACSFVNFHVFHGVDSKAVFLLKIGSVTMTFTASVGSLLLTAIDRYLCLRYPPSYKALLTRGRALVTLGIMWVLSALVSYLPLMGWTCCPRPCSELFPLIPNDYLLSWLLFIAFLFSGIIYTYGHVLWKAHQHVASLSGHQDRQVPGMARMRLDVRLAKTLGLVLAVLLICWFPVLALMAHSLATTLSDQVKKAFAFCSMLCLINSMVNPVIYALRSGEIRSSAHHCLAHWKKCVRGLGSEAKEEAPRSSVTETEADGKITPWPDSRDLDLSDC

inhibition [1] | inhibition [2] | SMILES | IC50 [3] | further results
inactive | inactive | CN(C(=O)N1CCC(=C2c3ccc(Cl)cc3CCc3cccnc32)CC1)C1CCCCC1 | – | –
inactive | 11% | CN(C(=O)N1CCC(=C2c3ccc(Cl)cc3CCc3cccnc32)CC1)c1ccccc1 | – | –
inactive | 14% | O=C(Oc1ccc([N+](=O)[O-])cc1[N+](=O)[O-])N1CCC(=C2c3ccc(Cl)cc3CCc3cccnc32)CC1 | – | –
14% | 12% | O=[N+]([O-])c1ccc(SC(=S)N2CCC(=C3c4ccc(Cl)cc4CCc4cccnc43)CC2)c([N+](=O)[O-])c1 | – | –
inactive | 7% | O=C(N1CCC(=C2c3ccc(Cl)cc3CCc3cccnc32)CC1)n1ccnc1 | – | –
27% | 6% | O=C(Oc1ccc([N+](=O)[O-])cc1)N1CCC(=C2c3ccc(Cl)cc3CCc3cccnc32)CC1 | – | –
inactive | 11% | CCOC(=O)N1CCC(=C2c3ccc(Cl)cc3CCc3cccnc32)CC1 | – | –
inactive | 9% | O=C(NC1CCCCC1)N1CCC(=C2c3ccc(Cl)cc3CCc3cccnc32)CC1 | – | –

Second part, the compound before the results:

SMILES | inhibition [1] | inhibition [2] | IC50 [3] | further results
O=C(N1CCC(C(c2ccc3c(c2)OCO3)c2ccc3c(c2)OCO3)CC1)n1cncn1 | – | – | 0.36 nM | –
O=C(N1CCC(=C2c3ccc(Cl)cc3CCc3cccnc32)CC1)n1cncn1 | – | – | 46 nM | Activity [4]: 101%; IC50 [5]: 309 nM; IC50 [6]: 1780 nM; IC50 [7]: 224 nM; IC50 [8]: 257 nM; IC50 [9]: 7240 nM; IC50 [10]: 209 nM; Activity [11]: 80%; Kb [12]: 155 nM; inhibition [13]: inactive; Activity [14]: 90%
O=C(OC(C(F)(F)F)C(F)(F)F)N1CCC(=C2c3ccc(Cl)cc3CCc3cccnc32)CC1 | – | 15% | 645 nM | –
O=C(N1CCC(=C2c3ccc(Cl)cc3CCc3cccnc32)CC1)n1nnc2ccccc21 | – | 22% | 208 nM | –
O=C(ON1C(=O)CCC1=O)N1CCC(=C2c3ccc(Cl)cc3CCc3cccnc32)CC1 | – | 12% | 2570 nM | –
O=C(N1CCC(=C2c3ccccc3C=Cc3ccccc32)CC1)n1cncn1 | – | – | 47 nM | IC50 [6]: 750 nM; IC50 [9]: 6910 nM; Kb [12]: 316 nM; inhibition [13]: inactive
O=C(N1CCC(=C2c3ccc(Cl)cc3CCc3cccnc32)CC1)n1nnc2ncccc21 | – | 30% | 98 nM | –

Reference: ChEMBL document CHEMBL3400077 (Bioorg Med Chem Lett, 2015)
